Measured values taken from PMC6977399 (Clinical Pharmacology and Therapeutics, 2019).

Legend:
CYP2C8 = target: T1, CYP2C8 (Homo sapiens, UniProt P10632); assay: CYP inhibition in human liver microsomes; assay type: in vitro ADME; settings: up to 50 μM
T1 sequence (P10632 1-490): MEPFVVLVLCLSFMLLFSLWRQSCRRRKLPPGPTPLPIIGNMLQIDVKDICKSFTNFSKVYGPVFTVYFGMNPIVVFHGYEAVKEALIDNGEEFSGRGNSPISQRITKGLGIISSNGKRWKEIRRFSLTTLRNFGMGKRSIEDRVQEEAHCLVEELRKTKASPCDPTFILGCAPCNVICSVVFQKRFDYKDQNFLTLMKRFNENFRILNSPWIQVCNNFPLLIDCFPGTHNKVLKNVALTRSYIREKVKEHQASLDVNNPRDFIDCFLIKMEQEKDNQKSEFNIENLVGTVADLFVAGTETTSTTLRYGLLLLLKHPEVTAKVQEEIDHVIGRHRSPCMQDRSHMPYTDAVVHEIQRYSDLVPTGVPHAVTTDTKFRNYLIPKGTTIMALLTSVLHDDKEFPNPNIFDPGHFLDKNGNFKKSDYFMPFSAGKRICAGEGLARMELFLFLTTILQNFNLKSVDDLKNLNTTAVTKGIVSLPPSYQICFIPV
Outline: (§1)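 Reversible inhibition: test compound pre-incubated 10 min at 37°C with pooled human liver microsomes plus an isoform-selective probe substrate. Reaction started with NADPH (1.3 mM), then quenched with 3% formic acid in acetonitrile containing internal standard. CYP-specific metabolite formation measured by LC-MS/MS. Activity expressed as % control = (peak area ratio with compound / without compound) × 100.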

CYP2B6 = target: T2, CYP2B6 (Homo sapiens, UniProt P20813); assay: CYP inhibition in human liver microsomes; assay type: in vitro ADME; settings: up to 50 μM
T2 sequence (P20813 1-491): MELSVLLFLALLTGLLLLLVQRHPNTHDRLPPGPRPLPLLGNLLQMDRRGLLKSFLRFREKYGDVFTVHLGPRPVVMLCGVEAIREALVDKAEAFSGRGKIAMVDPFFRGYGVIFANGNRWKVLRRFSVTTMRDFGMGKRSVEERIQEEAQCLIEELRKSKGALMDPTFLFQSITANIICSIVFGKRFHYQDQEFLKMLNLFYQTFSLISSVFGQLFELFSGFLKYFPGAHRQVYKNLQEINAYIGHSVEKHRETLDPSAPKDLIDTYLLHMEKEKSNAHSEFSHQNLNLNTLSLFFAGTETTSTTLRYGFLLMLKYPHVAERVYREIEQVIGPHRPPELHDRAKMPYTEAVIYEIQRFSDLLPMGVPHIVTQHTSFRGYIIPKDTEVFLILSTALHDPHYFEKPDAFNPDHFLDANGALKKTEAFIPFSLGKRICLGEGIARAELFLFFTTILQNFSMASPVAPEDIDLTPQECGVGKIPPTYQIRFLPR
Outline: as §1

Bruton's tyrosine kinase = settings: phase I studies; cited from earlier work
OATP1B3 = target: T3, OATP1B3 (Homo sapiens, UniProt Q9NPD5); assay: Inhibition of OATP1B3-mediated CCK-8 uptake in HEK293 cells; assay type: in vitro ADME
T3 sequence (Q9NPD5 1-702): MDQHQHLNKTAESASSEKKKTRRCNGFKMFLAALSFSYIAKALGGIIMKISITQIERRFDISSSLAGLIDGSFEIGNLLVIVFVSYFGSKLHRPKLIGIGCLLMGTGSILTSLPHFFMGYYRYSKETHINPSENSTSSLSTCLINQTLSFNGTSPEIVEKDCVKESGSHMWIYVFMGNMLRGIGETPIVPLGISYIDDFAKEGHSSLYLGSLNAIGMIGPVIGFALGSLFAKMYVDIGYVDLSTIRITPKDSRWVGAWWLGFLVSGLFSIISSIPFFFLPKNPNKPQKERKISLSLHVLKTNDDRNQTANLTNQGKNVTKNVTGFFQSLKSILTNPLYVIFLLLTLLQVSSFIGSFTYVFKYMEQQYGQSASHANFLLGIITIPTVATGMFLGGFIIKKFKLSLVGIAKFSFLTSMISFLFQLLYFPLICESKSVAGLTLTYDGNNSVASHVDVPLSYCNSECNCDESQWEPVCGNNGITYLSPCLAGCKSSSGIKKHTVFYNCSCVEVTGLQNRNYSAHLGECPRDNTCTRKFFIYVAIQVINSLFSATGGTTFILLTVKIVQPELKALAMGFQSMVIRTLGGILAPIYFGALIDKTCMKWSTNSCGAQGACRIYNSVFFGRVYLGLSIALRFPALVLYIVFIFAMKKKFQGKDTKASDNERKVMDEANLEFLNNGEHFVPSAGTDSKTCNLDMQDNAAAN

CYP2C9 = CYP2C9 (Homo sapiens, UniProt P11712); assay: CYP inhibition in human liver microsomes; assay type: in vitro ADME; settings: up to 50 μM
Outline: as §1

[1] = Fenebrutinib plasma exposure at 200 mg b.i.d. in the clinical DDI study; assay type: in vivo; settings: human, oral, observed Cmax at steady-state, data not shown
CYP2D6 = CYP2D6 (Homo sapiens, UniProt P10635); assay: CYP inhibition in human liver microsomes; assay type: in vitro ADME; settings: up to 15 μM
CYP3A [2] = settings: 200 mg b.i.d.; based on MDZ AUC increase, weak > 1.25 to < 2-fold
[3] = phase I single-ascending and multiple-ascending dose studies; cited from earlier work
CYP3A [4] = assay: Time-dependent inhibition of CYP3A in human liver microsomes; assay type: in vitro ADME; settings: for kinact: human
CYP3A [5] = assay: Reversible CYP3A inhibition in human liver microsomes; assay type: in vitro ADME; settings: MDZ and testosterone as probe substrates
Outline: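 Test compound was pre-incubated for 10 min at 37°C with pooled human liver microsomes containing an isoform-selective substrate. Metabolite formation was expressed as % control activity, calculated as the peak area ratio with compound divided by the peak area ratio without compound, ×100.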

Sequence of CYP2C9 (P11712 whole entry): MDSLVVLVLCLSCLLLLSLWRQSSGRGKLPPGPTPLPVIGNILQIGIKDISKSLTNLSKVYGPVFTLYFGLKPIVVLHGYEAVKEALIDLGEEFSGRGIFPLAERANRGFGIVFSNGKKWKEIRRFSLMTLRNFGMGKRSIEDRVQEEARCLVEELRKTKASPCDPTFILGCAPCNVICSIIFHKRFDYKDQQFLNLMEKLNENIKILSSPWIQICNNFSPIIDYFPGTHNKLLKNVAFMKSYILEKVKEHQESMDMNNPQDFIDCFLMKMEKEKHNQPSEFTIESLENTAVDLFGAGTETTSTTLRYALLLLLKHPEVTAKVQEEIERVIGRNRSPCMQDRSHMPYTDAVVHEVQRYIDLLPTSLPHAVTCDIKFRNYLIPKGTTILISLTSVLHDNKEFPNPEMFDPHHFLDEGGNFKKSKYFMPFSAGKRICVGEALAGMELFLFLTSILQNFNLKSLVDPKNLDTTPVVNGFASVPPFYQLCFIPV
Sequence of CYP2D6 (P10635 whole entry): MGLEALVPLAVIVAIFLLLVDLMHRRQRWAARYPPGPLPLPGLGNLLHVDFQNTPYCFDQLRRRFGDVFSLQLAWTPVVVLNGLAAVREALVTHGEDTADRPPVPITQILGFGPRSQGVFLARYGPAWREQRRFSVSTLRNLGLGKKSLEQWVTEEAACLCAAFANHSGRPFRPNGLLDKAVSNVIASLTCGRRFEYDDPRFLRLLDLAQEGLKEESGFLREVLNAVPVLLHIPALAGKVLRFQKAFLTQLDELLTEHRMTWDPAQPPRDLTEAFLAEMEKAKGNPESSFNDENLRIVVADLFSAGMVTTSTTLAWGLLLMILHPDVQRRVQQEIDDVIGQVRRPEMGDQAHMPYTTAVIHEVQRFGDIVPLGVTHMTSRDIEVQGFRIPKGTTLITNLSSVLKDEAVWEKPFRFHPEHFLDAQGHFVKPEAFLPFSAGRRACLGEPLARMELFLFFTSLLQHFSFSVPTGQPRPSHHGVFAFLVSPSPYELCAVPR

C[C@H]1CN(C2COC2)CCN1c1ccc(Nc2cc(-c3ccnc(N4CCn5c(cc6c5CC(C)(C)C6)C4=O)c3CO)cn(C)c2=O)nc1 [fenebrutinib]
reversible or time-dependent inhibition of CYP2C8 (CYP2C8): No reversible or time‐dependent inhibition | reversible or time-dependent inhibition of CYP2B6 (CYP2B6): No reversible or time‐dependent inhibition | plasma concentration showing target engagement (Bruton's tyrosine kinase): 100 nM | IC50 (OATP1B3): 7.15 µM | inhibition at 30 μM (OATP1B3; human, HEK293 cells stably expressing human OATP1B3, pH 7.4, probe CCK-8 (0.1 μM)): 86.7% | reversible or time-dependent inhibition of CYP2C9 (CYP2C9): No reversible or time‐dependent inhibition | Cmax [1]: ~1000 nM | reversible or time-dependent inhibition of CYP2D6 (CYP2D6): No reversible or time‐dependent inhibition | clinical classification as CYP3A inhibitor (CYP3A [2]): weak inhibitor | terminal half-life (t1/2) [3]: 4−10 hours | kinact/Ki ratio, CYP3A (CYP3A [4]): 1.4 mL/min/µmol | time-dependent inhibition (TDI) of CYP3A (CYP3A [4]; MDZ and testosterone as probe substrates): TDI was observed | kinact (CYP3A [4]; probe midazolam (50 µM)): 0.00019 s⁻¹ | kinact (CYP3A [4]; probe testosterone (250 µM)): 0.00025 s⁻¹ | reversible CYP3A inhibition (CYP3A [5]): no reversible CYP3A inhibition
